Experimental data published in ChEMBL document CHEMBL2150887, “Design, Prins-cyclization reaction promoting diastereoselective synthesis of 10 new tetrahydropyran derivatives and in vivo antinociceptive evaluations” (Eur J Med Chem, 2012).
The source made the active and inactive calls. The calls are words filed in the database; no cut-off is given here.

Tests used:
Mus musculus [1] = assay: Antinociceptive activity in Swiss albino mouse assessed as inhibition of acetic-acid induced abdominal writhing at 30 mg/kg, po administered prior to acetic-acid challenge measured after 30 mins relative to untreated-control; format: functional; conditions: Abdomen, 0.5 h
Outline: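 Male Albino-Swiss mice (20-24 g), n = 6, were pretreated orally at 30 mg/kg in 5% ethyl acetate vehicle (5 mL/kg). Writhing was induced with 1.2% (v/v) acetic acid i.p. Writhes (abdominal contraction, body stretching, hind-limb extension) were counted for 30 min starting immediately after injection and compared with the control group. ANOVA/Bonferroni, P < 0.05.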

Mus musculus [2] = assay: Antinociceptive activity in Swiss albino mouse assessed as increase in tail-flick latency at 30 mg/kg, po measured up to 120 mins relative to untreated-control; format: functional, organism-based; parameters: dose 30 mg/kg
Outline: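 Male Albino-Swiss mice (20-24 g), n = 6 per group, given 30 mg/kg p.o. as a suspension in 5% ethyl acetate vehicle (5 mL/kg). Tail-flick latency was measured every 20 min: two pre-dose readings were averaged as baseline, then six post-dose readings. Results are expressed as % increase over baseline and as AUC from 20-120 min. ANOVA with Bonferroni test, P < 0.05.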

Mus musculus [3] = assay: Toxicity in Swiss albino mouse assessed as piloerection up to 2000 mg/kg, po measured from 5 hrs post-dose to 14 days relative to untreated-control; format: organism-based; parameters: dose 2000 mg/kg, route oral; conditions: in vivo
Outline: (§1)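 Acute toxicity followed WHO and OECD guidelines. Male Albino-Swiss mice received single oral doses increasing up to 2000 mg/kg. Behaviour (disorientation, hyperactivity, piloerection, hyperventilation) was observed from 5 h after dosing and then daily until day 14. LD50 was estimated by nonlinear regression of % deaths against dose.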

Mus musculus [4] = assay: Neurotoxicity in Swiss albino mouse assessed as alteration in motor activity at 30 mg/kg, po administered 60 mins prior to testing measured for 5 mins by rotarod test relative to untreated-control; format: toxicity, organism-based; parameters: dose 30 mg/kg, route oral; conditions: in vivo
Outline: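 Mice were trained twice the day before to stay 5 min on a rotarod turning at 10 rev/min. Twenty-four hours later they received 30 mg/kg p.o. or vehicle. Sixty minutes after dosing they were placed on the roller for 5 min, and the number of falls was recorded as the neurological deficit.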

Mus musculus [5] = assay: Toxicity in Swiss albino mouse assessed as hyperactivity up to 2000 mg/kg, po measured from 5 hrs post-dose to 14 days relative to untreated-control; format: organism-based; parameters: dose 2000 mg/kg, route oral; conditions: in vivo; outline: as §1
Mus musculus [6] = assay: Neurotoxicity in Swiss albino mouse assessed as alteration in motor activity at 30 mg/kg, po administered 60 mins prior to testing measured for 5 mins by open field test relative to untreated-control; format: toxicity, organism-based; parameters: dose 30 mg/kg, route oral; conditions: in vivo
Outline: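 Male Albino-Swiss mice, n = 6, received 30 mg/kg p.o. or vehicle. Sixty minutes after dosing, each mouse was placed alone in a chamber whose floor was divided into 50 squares of 5 × 5 cm. Squares crossed were counted over 5 min.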

Mus musculus [7] = assay: Toxicity in Swiss albino mouse assessed as disorientation up to 2000 mg/kg, po measured from 5 hrs post-dose to 14 days relative to untreated-control; format: organism-based; parameters: dose 2000 mg/kg, route oral; conditions: in vivo; outline: as §1
[8] = Toxicity in po dosed Swiss albino mouse; format: organism-based; conditions: in vivo
Outline: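 Acute oral toxicity per WHO and OECD guidelines. Male Albino-Swiss mice (20–24 g), 6 per group, held at 20 ± 2 °C on a 12 h light/dark cycle. Given single oral doses rising to 2000 mg/kg, as a suspension in 5% ethyl acetate at 5 mL/kg. Behaviour watched from 5 h after dosing, then daily to day 14. LD50 from nonlinear regression of percent deaths against dose.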

Mus musculus [9] = assay: Toxicity in Swiss albino mouse assessed as hyperventilation up to 2000 mg/kg, po measured from 5 hrs post-dose to 14 days relative to untreated-control; format: organism-based; parameters: dose 2000 mg/kg, route oral; conditions: in vivo; outline: as §1
Mus musculus [10] = assay: Antinociceptive activity in mouse assessed as inhibition of acetic-acid induced abdominal writhing at 50 mg/kg administered 60 mins prior to acetic-acid challenge; format: functional; conditions: Abdomen

OC[C@H]1CCC[C@@H](c2cccc3ccccc23)O1 (relative stereo)
inhibition in vivo at 30 mg/kg (Mus musculus [1]): 39.2% | Activity (Mus musculus [2]): Active | Activity (Mus musculus [3]): Non-toxic | Activity (Mus musculus [4]): Non-toxic | Activity (Mus musculus [5]): Non-toxic | Activity (Mus musculus [6]): Non-toxic | Activity (Mus musculus [7]): Non-toxic | LD50 [8]: > 2000 mg/kg | Activity (Mus musculus [9]): Non-toxic

CC(C)C(=O)OC[C@H]1C[C@@H](Cl)C[C@@H](c2ccc3ccccc3c2)O1 (relative stereo)
inhibition in vivo at 30 mg/kg (Mus musculus [1]): 44.4% | Activity (Mus musculus [2]): Active | Activity (Mus musculus [3]): Non-toxic | Activity (Mus musculus [4]): Non-toxic | Activity (Mus musculus [5]): Non-toxic | Activity (Mus musculus [6]): Non-toxic | Activity (Mus musculus [7]): Non-toxic | LD50 [8]: > 2000 mg/kg | Activity (Mus musculus [9]): Non-toxic

O=C(O)[C@H]1C[C@@H](Cl)C[C@@H](c2ccc3ccccc3c2)O1 (relative stereo)
inhibition in vivo at 30 mg/kg (Mus musculus [1]): 28.1% | Activity (Mus musculus [2]): Active | Activity (Mus musculus [3]): Non-toxic | Activity (Mus musculus [4]): Non-toxic | Activity (Mus musculus [5]): Non-toxic | Activity (Mus musculus [6]): Non-toxic | Activity (Mus musculus [7]): Non-toxic | LD50 [8]: > 2000 mg/kg | Activity (Mus musculus [9]): Non-toxic

OC[C@H]1CCC[C@@H](c2ccc3ccccc3c2)O1 (relative stereo)
inhibition in vivo at 30 mg/kg (Mus musculus [1]): 55.7% | Activity (Mus musculus [2]): Active | Activity (Mus musculus [3]): Non-toxic | Activity (Mus musculus [4]): Non-toxic | Activity (Mus musculus [5]): Non-toxic | Activity (Mus musculus [6]): Non-toxic | Activity (Mus musculus [7]): Non-toxic | LD50 [8]: > 2000 mg/kg | Activity (Mus musculus [9]): Non-toxic

OC[C@H]1C[C@@H](Cl)C[C@@H](c2cccc3ccccc23)O1 (relative stereo)
inhibition in vivo at 30 mg/kg (Mus musculus [1]): 87.5% | Activity (Mus musculus [2]): Active | Activity (Mus musculus [3]): Non-toxic | Activity (Mus musculus [4]): Non-toxic | Activity (Mus musculus [5]): Non-toxic | Activity (Mus musculus [6]): Non-toxic | Activity (Mus musculus [7]): Non-toxic | LD50 [8]: > 2000 mg/kg | Activity (Mus musculus [9]): Non-toxic

O=C(O)[C@H]1CCC[C@@H](c2ccc3ccccc3c2)O1
inhibition in vivo at 30 mg/kg (Mus musculus [1]): 43.1% | Activity (Mus musculus [2]): Active | Activity (Mus musculus [3]): Non-toxic | Activity (Mus musculus [4]): Non-toxic | Activity (Mus musculus [5]): Non-toxic | Activity (Mus musculus [6]): Non-toxic | Activity (Mus musculus [7]): Non-toxic | LD50 [8]: > 2000 mg/kg | Activity (Mus musculus [9]): Non-toxic

O=C(O)[C@H]1CCC[C@@H](c2cccc3ccccc23)O1 (relative stereo)
inhibition in vivo at 30 mg/kg (Mus musculus [1]): 49% | Activity (Mus musculus [2]): Active | Activity (Mus musculus [3]): Non-toxic | Activity (Mus musculus [4]): Non-toxic | Activity (Mus musculus [5]): Non-toxic | Activity (Mus musculus [6]): Non-toxic | Activity (Mus musculus [7]): Non-toxic | LD50 [8]: > 2000 mg/kg | Activity (Mus musculus [9]): Non-toxic

OC[C@H]1C[C@@H](Cl)C[C@@H](c2ccc3ccccc3c2)O1 (relative stereo)
inhibition in vivo at 30 mg/kg (Mus musculus [1]): 46.6% | Activity (Mus musculus [2]): Active | Activity (Mus musculus [3]): Non-toxic | Activity (Mus musculus [4]): Non-toxic | Activity (Mus musculus [5]): Non-toxic | Activity (Mus musculus [6]): Non-toxic | Activity (Mus musculus [7]): Non-toxic | LD50 [8]: > 2000 mg/kg | Activity (Mus musculus [9]): Non-toxic

O=C(O)[C@H]1C[C@@H](Cl)C[C@@H](c2cccc3ccccc23)O1 (relative stereo)
inhibition in vivo at 30 mg/kg (Mus musculus [1]): 54.4% | Activity (Mus musculus [2]): inactive | Activity (Mus musculus [3]): Non-toxic | Activity (Mus musculus [4]): Non-toxic | Activity (Mus musculus [5]): Non-toxic | Activity (Mus musculus [6]): Non-toxic | Activity (Mus musculus [7]): Non-toxic | LD50 [8]: > 2000 mg/kg | Activity (Mus musculus [9]): Non-toxic

CC[C@@H]1CCC[C@H](C(=O)O)O1 (racemic)
inhibition in vivo at 30 mg/kg (Mus musculus [1]): 14.1% | Activity (Mus musculus [2]): Active | Activity (Mus musculus [3]): Non-toxic | inhibition in vivo at 50 mg/kg (Mus musculus [10]): 15% | Activity (Mus musculus [4]): Non-toxic | Activity (Mus musculus [5]): Non-toxic | Activity (Mus musculus [6]): Non-toxic | Activity (Mus musculus [7]): Non-toxic | LD50 [8]: > 2000 mg/kg | Activity (Mus musculus [9]): Non-toxic

CC(C)C(=O)OC[C@H]1C[C@@H](Cl)C[C@@H](c2cccc3ccccc23)O1 (relative stereo)
inhibition in vivo at 30 mg/kg (Mus musculus [1]): 38.4% | Activity (Mus musculus [2]): Active | Activity (Mus musculus [3]): Non-toxic | Activity (Mus musculus [4]): Non-toxic | Activity (Mus musculus [5]): Non-toxic | Activity (Mus musculus [6]): Non-toxic | Activity (Mus musculus [7]): Non-toxic | LD50 [8]: > 2000 mg/kg | Activity (Mus musculus [9]): Non-toxic
